In ChEMBL document CHEMBL1124106, “Synthesis of diethylenetriaminepentaacetic acid conjugated inulin and utility for cellular uptake of liposomes” (J Med Chem, 1988):
Several values for one entry are separate records, joined by “and”; a condition that tells them apart may be missing. Identical values can stand only once.

Key:
Mus musculus [1] = experiment: Biodistribution in mice spleen, after 24 hr of intravenous administration of 1-2 ug of compound (entrapped in bovine brain sphingomyelin/ cholesterol multilamellar vehicles); assay type: ADME, organism-based; conditions: in vivo
Summary of the method: (§1)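 BALB/c mice (about 25 g), 3–5 per group, given 50–100 μL tail-vein injection of 111In-labeled conjugate entrapped in SM/CH (2:1 mol/mol) multilamellar vesicles, approx. 100 000 cpm; dose 1–2 μg phospholipid/g body weight. Killed by cervical dislocation at set times; blood, cumulative excretion and rinsed, blotted, weighed tissues γ-counted, blood background subtracted. Result is % injected dose ± SD.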

Mus musculus [2] = experiment: Biodistribution of compound in mice tail after 21 hr of intravenous injection; assay type: ADME, organism-based; conditions: in vivo
Summary of the method: (§2)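 BALB/c mice (about 25 g), n = 4. Free ¹¹¹In- or ⁶⁷Ga-labeled compound (50–100 μL, about 100 000 cpm) was injected into a tail vein. Mice were held in separate cages and killed by cervical dislocation, with blood and cumulative excreta collected. Tissues were rinsed, blotted, weighed and γ-counted, with blood background subtracted (blood volume 8.0%). Values are % injected dose ± SD.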

Mus musculus [3] = experiment: Biodistribution in mice heart, after 48 hr of intravenous administration of 1-2 ug of compound (entrapped in bovine brain sphingomyelin/ cholesterol multilamellar vehicles); assay type: ADME, organism-based; conditions: in vivo; summary of the method: as §1
Mus musculus [4] = experiment: Biodistribution in mice fat, after 24 hr of intravenous administration of 1-2 ug of compound (entrapped in bovine brain sphingomyelin/ cholesterol multilamellar vehicles); assay type: ADME, organism-based; conditions: in vivo; summary of the method: as §1
Mus musculus [5] = experiment: Biodistribution in mice brain, after 24 hr of intravenous administration of 1-2 ug of compound (entrapped in bovine brain sphingomyelin/ cholesterol multilamellar vehicles); assay type: ADME, organism-based; conditions: in vivo; summary of the method: as §1
Mus musculus [6] = experiment: Biodistribution in mice skin, after 24 hr of intravenous aadministration of 1-2 ug of compound (entrapped in bovine brain sphingomyelin/ cholesterol multilamellar vehicles); assay type: ADME, organism-based, Zone of skin; conditions: in vivo; summary of the method: as §1
Mus musculus [7] = experiment: Biodistribution of compound in mice spleen after 0.17 hr of intravenous injection; assay type: ADME, organism-based; conditions: in vivo; summary of the method: as §2
Mus musculus [8] = experiment: Biodistribution in mice lung, after 24 hr of intravenous administration of 1-2 ug of compound (entrapped in bovine brain sphingomyelin/ cholesterol multilamellar vehicles); assay type: ADME, organism-based; conditions: in vivo; summary of the method: as §1
Mus musculus [9] = experiment: Biodistribution in mice skin, after 48 hr of intravenous administration of 1-2 ug ofcompound (entrapped in bovine brain sphingomyelin/ cholesterol multilamellar vehicles); assay type: ADME, organism-based, Zone of skin; conditions: in vivo; summary of the method: as §1
Mus musculus [10] = experiment: Biodistribution in mice carcass, after 24 hr of intravenous administration of 1-2 ug ofcompound (entrapped in bovine brain sphingomyelin/ cholesterol multilamellar vehicles); assay type: ADME, organism-based; conditions: in vivo; summary of the method: as §1
[11] = (§3) Biodistribution of compound in mice excretion after 0.17 hr of intravenous injection; assay type: ADME, organism-based; conditions: mouse, excretion (excreta, not specified further), read-out: ID; summary of the method: as §2
Mus musculus [12] = experiment: as §3; assay type: ADME, organism-based; conditions: in vivo, 0.17 h; summary of the method: as §2
Mus musculus [13] = experiment: Biodistribution in mice intestine, after 48 hr of intravenous administration of 1-2 ug of compound (entrapped in bovine brain sphingomyelin/ cholesterol multilamellar vehicles); assay type: ADME, organism-based; conditions: in vivo; summary of the method: as §1
[14] = Biodistribution in mice excretion, after 1 hr of intravenous administration of 1-2 ug of compound (entrapped in bovine brain sphingomyelin/ cholesterol multilamellar vehicles); assay type: ADME, organism-based; conditions: mouse, excretion (excreta, not specified further), read-out: ID; summary of the method: as §1
Mus musculus [15] = experiment: Biodistribution in mice lung, after 1 hr of intravenous administration of 1-2 ug of compound (entrapped in bovine brain sphingomyelin/ cholesterol multilamellar vehicles); assay type: ADME, organism-based; conditions: in vivo; summary of the method: as §1
Mus musculus [16] = experiment: Biodistribution in mice heart, after 1 hr of intravenous administration of 1-2 ug of compound (entrapped in bovine brain sphingomyelin/ cholesterol multilamellar vehicles); assay type: ADME, organism-based; conditions: in vivo; summary of the method: as §1
[17] = (§4) Biodistribution of compound in mice excretion after 1 hr of intravenous injection; assay type: ADME, organism-based; conditions: mouse, excretion (excreta, not specified further), read-out: ID; summary of the method: as §2
Mus musculus [18] = experiment: as §4; assay type: ADME, organism-based; conditions: in vivo, 1 h; summary of the method: as §2
Mus musculus [19] = experiment: Biodistribution in mice stomach, after 24 hr of intravenous administration of 1-2 ug of ofcompound (entrapped in bovine brain sphingomyelin/ cholesterol multilamellar vehicles); assay type: ADME, organism-based; conditions: in vivo
Summary of the method: (§5)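 BALB/c mice (about 25 g), groups of 2–5. Compound ¹¹¹In-loaded into SM/CH (2:1, mol/mol) multilamellar vesicles, given as a single tail-vein injection. Lipid dose was 1–2 μg phospholipid/g body weight, in 50–100 μL carrying about 100 000 cpm. Mice were killed by cervical dislocation. Organs were rinsed, blotted, weighed and γ-counted, with blood background subtracted. Values are % injected dose ± SD.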

Mus musculus [20] = experiment: Biodistribution in mice lung, after 48 hr of intravenous administration of 1-2 ug of compound (entrapped in bovine brain sphingomyelin/ cholesterol multilamellar vehicles); assay type: ADME, organism-based; conditions: in vivo; summary of the method: as §1
Mus musculus [21] = experiment: Biodistribution in mice brain, after 12 hr of intravenous administration of 1-2 ug of compound (entrapped in bovine brain sphingomyelin/ cholesterol multilamellar vehicles); assay type: ADME, organism-based; conditions: in vivo; summary of the method: as §1
Mus musculus [22] = experiment: Biodistribution of compound in mice intestine after 0.17 hr of intravenous injection; assay type: ADME, organism-based; conditions: in vivo; summary of the method: as §2
Mus musculus [23] = experiment: Biodistribution in mice skin, after 1 hr of intravenous administration of 1-2 ug of compound (entrapped in bovine brain sphingomyelin/ cholesterol multilamellar vehicles); assay type: ADME, organism-based, Zone of skin; conditions: in vivo; summary of the method: as §1
Mus musculus [24] = experiment: Biodistribution of compound in mice liver after 0.17 hr of intravenous injection; assay type: ADME, organism-based; conditions: in vivo; summary of the method: as §2
Mus musculus [25] = experiment: Biodistribution in mice leg muscle, after 48 hr of intravenous administration of compound (entrapped in bovine brain sphingomyelin/ cholesterol multilamellar vehicles); assay type: ADME, organism-based, Muscle tissue; conditions: in vivo; summary of the method: as §1
Mus musculus [26] = experiment: Biodistribution in mice leg muscle, after 24 hr of intravenous administration of 1-2 ug of compound (entrapped in bovine brain sphingomyelin/ cholesterol multilamellar vehicles); assay type: ADME, organism-based, Muscle tissue; conditions: in vivo; summary of the method: as §1
Mus musculus [27] = experiment: Biodistribution of compound in mice liver after 21 hr of intravenous injection; assay type: ADME, organism-based; conditions: in vivo; summary of the method: as §2
Mus musculus [28] = experiment: Biodistribution of compound in mice leg muscle after 21 hr of intravenous injection; assay type: ADME, organism-based, Muscle tissue; conditions: in vivo; summary of the method: as §2
Mus musculus [29] = experiment: Biodistribution of compound in mice spleen after 21 hr of intravenous injection; assay type: ADME, organism-based; conditions: in vivo; summary of the method: as §2
Mus musculus [30] = experiment: Biodistribution of compound in mice blood after 21 hr of intravenous injection; assay type: ADME, organism-based; conditions: in vivo; summary of the method: as §2
Mus musculus [31] = experiment: Biodistribution of compound in mice carcass after 1 hr of intravenous injection; assay type: ADME, organism-based; conditions: in vivo; summary of the method: as §2
Mus musculus [32] = experiment: Biodistribution in mice liver, after 48 hr of intravenous administration of 1-2 ug ofcompound (entrapped in bovine brain sphingomyelin/ cholesterol multilamellar vehicles); assay type: ADME, organism-based; conditions: in vivo; summary of the method: as §1
Mus musculus [33] = experiment: Biodistribution in mice brain, after 1 hr of intravenous administrating 1-2 ug of compound (entrapped in bovine brain sphingomyelin/ cholesterol multilamellar vehicles); assay type: ADME, organism-based; conditions: in vivo; summary of the method: as §1
Mus musculus [34] = experiment: Biodistribution in mice skin, after 12 hr of intravenous administration of 1-2 ug of compound (entrapped in bovine brain sphingomyelin/ cholesterol multilamellar vehicles); assay type: ADME, organism-based, Zone of skin; conditions: in vivo; summary of the method: as §1
Mus musculus [35] = experiment: Biodistribution in mice carcass, after 1 hr of intravenous administration of 1-2 ug ofcompound (entrapped in bovine brain sphingomyelin/ cholesterol multilamellar vehicles); assay type: ADME, organism-based; conditions: in vivo; summary of the method: as §1
Mus musculus [36] = experiment: Biodistribution in mice leg muscle, after 12 hr of intravenous administration of 1-2 ug of compound (entrapped in bovine brain sphingomyelin/ cholesterol multilamellar vehicles); assay type: ADME, organism-based, Muscle tissue; conditions: in vivo; summary of the method: as §1
Mus musculus [37] = experiment: Biodistribution in mice carcass, after 12 hr of intravenous administration of 1-2 ug of compound (entrapped in bovine brain sphingomyelin/ cholesterol multilamellar vehicles); assay type: ADME, organism-based; conditions: in vivo; summary of the method: as §1
Mus musculus [38] = experiment: Biodistribution in mice stomach, after 12 hr of intravenous administration of 1-2 ug of compound (entrapped in bovine brain sphingomyelin/ cholesterol multilamellar vehicles); assay type: ADME, organism-based; conditions: in vivo; summary of the method: as §5
[39] = Biodistribution in mice excretion, after 48 hr of intravenous administration of 1-2 ug of compound (entrapped in bovine brain sphingomyelin/ cholesterol multilamellar vehicles) at; assay type: ADME, organism-based; conditions: mouse, excretion (excreta, not specified further), read-out: ID; summary of the method: as §1

NCCNC(=O)CN(CCN(CCN(CC(=O)O)CC(=O)O)CC(=O)O)CC(=O)O
ID (Mus musculus [1]): 1.9% | ID (Mus musculus [2]): 2.1% and 2.3% | ID (Mus musculus [3]): 0% | ID (Mus musculus [4]): 0.4% | ID (Mus musculus [5]): 0.2% | ID (Mus musculus [6]): 2% | ID (Mus musculus [7]): 0.2% and 0.1% | ID (Mus musculus [8]): 0.4% | ID (Mus musculus [9]): 2.8% | ID (Mus musculus [10]): 2.1% | dose excreted at 0.17 h [11]: 3.6% | ID (Mus musculus [12]): 3.2% | ID (Mus musculus [13]): 0.6% | dose excreted at 1 h [14]: 0% | ID (Mus musculus [15]): 0.4% | ID (Mus musculus [16]): 0% | dose excreted at 1 h [17]: 50.7% | ID (Mus musculus [18]): 50% | ID (Mus musculus [19]): 0.1% | ID (Mus musculus [20]): 0.2% | ID (Mus musculus [21]): 0% | ID (Mus musculus [22]): 2.2% and 2.4% | ID (Mus musculus [23]): 1.6% | ID (Mus musculus [24]): 0.6% and 1.3% | ID (Mus musculus [25]): 0.3% | ID (Mus musculus [26]): 0.2% | ID (Mus musculus [27]): 0.4% and 2.1% | ID (Mus musculus [28]): 0.2% and 0.3% | ID (Mus musculus [29]): 0.1% | ID (Mus musculus [30]): 1% and 0.7% | ID (Mus musculus [31]): 4.1% and 9.1% | ID (Mus musculus [32]): 62.4% | ID (Mus musculus [33]): 0% | ID (Mus musculus [34]): 1.1% | ID (Mus musculus [35]): 4% | ID (Mus musculus [36]): 0.4% | ID (Mus musculus [37]): 2% | ID (Mus musculus [38]): 0.2% | dose excreted at 48 h [39]: 0%
